This is an account of results in ChEMBL document CHEMBL3596149, “Thermodynamics and kinetic studies in the binding interaction of cyclic naphthalene diimide derivatives with double stranded DNAs” (Bioorg Med Chem, 2015).

Active and inactive are the calls of the source. The rule behind the calls is not given here.

Assay [1] has as its system Calf thymus DNA. The assay is described as follows: Binding affinity to calf thymus DNA assessed as delta(logK)/delta(log[Na+]) ratio at 0.05 to 0.125 M NaCl by UV-vis titration method. The assay is classed as nucleic-acid assay. Conditions: Bos taurus. The method, boiled down:
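Binding constants for CT-DNA were measured by UV-vis Scatchard titration in 10 mM MES pH 6.25 with 1 mM EDTA at varied NaCl. The ratio is the slope of log K plotted against −log[Na+].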

Assay [2] deals with Calf thymus DNA. The assay is described as follows: Binding affinity to calf thymus DNA assessed as association constant by stopped flow kinetics assay. The assay is classed as nucleic-acid assay. The following applies: Bos taurus. The method in brief:
(§1)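 Ligand was mixed with DNA in a stopped-flow instrument, in 10 mM MES pH 6.25 with 0.1 M NaCl and 1 mM EDTA. Ligand to DNA base-pair ratio was 1:10. Absorbance was followed at the ligand maximum (383 nm). Traces were fitted to a single exponential, and apparent rate constants were plotted against DNA concentration.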

Assay [3] can be described thus: Binding affinity to poly[d(A-T)]2 DNA (unknown origin) assessed as association constant by stopped flow kinetics assay. The method in brief: as §1
A short description of assay [4]: Binding affinity to poly[d(G-C)]2 DNA (unknown origin) assessed as association constant by stopped flow kinetics assay. The method, boiled down:
as §1

The subject of assay [5] is Calf thymus DNA. The assay is described as follows: Binding affinity to calf thymus DNA assessed as dissociation constant by stopped flow kinetics assay. In kind it is nucleic-acid assay, Bos taurus. The method in brief:
(§2)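 Dissociation was SDS-driven and measured by stopped-flow. Equal volumes of 1% SDS and ligand–DNA complex (ligand:bp 1:10) were mixed rapidly. Buffer was 10 mM MES pH 6.25 with 100 mM NaCl and 1 mM EDTA. Absorbance was recorded over time, and k_d was obtained by nonlinear fitting of the trace.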

Assay [6] can be described thus: Binding affinity to poly[d(A-T)]2 DNA (unknown origin) assessed as dissociation constant by stopped flow kinetics assay. The method, boiled down:
as §2

Assay [7] is described as follows: Binding affinity to poly[d(G-C)]2 DNA (unknown origin) assessed as dissociation constant by stopped flow kinetics assay. The method, boiled down:
as §2

Assay [8] concerns Calf thymus DNA. The assay is described as follows: Binding affinity to calf thymus DNA assessed as hypochromicity by UV-vis titration method. The assay is classed as nucleic-acid assay. The following applies: Bos taurus. The method in brief:
(§3)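 Titration was the same as the UV-vis binding titration: 6.7 µM ligand, 10 mM MES pH 6.25, 100 mM NaCl, 1 mM EDTA, 25°C. Hypochromicity was calculated as H% = (A383 free − A383 bound)/A383 free × 100.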

Assay [9] in a line: Binding affinity to poly[d(A-T)]2 DNA (unknown origin) assessed as hypochromicity by UV-vis titration method. The method in brief:
as §3

Assay [10] can be described thus: Binding affinity to poly[d(G-C)]2 DNA (unknown origin) assessed as hypochromicity by UV-vis titration method. The method in brief:
as §3

The test system of assay [11] is Calf thymus DNA. Kind of assay: Binding affinity to calf thymus DNA assessed as change in enthalpy by thermodynamics analysis. In kind it is nucleic-acid assay. The following applies: Bos taurus. The method in brief: (§4)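 Binding constants for CT-DNA were obtained by UV-vis titration at 20–27.5°C in 10 mM MES pH 6.25 with 0.1 M NaCl and 1 mM EDTA. ΔH and ΔS were taken from a van't Hoff plot of lnK vs 1/T. ΔG at 25°C came from the Gibbs equation.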

For assay [12], the system named is Calf thymus DNA. Kind of assay: Binding affinity to calf thymus DNA assessed as change in entropy by thermodynamics analysis. The assay is classed as nucleic-acid assay. The following applies: Bos taurus. The method, boiled down: as §4
In assay [13] the test system is Calf thymus DNA. The assay is described as follows: Binding affinity to calf thymus DNA assessed as change in free energy at 25 degC by thermodynamics analysis. Conditions: Bos taurus. The assay is classed as nucleic-acid assay. The method, boiled down: as §4
A further assay has as its system Nucleic Acid. Kind of assay: Induction of DNA intercalation of pUC19 DNA assessed as compound level causing DNA re-supercoiling in presence of topoisomerase-1 incubated for 1 hr at 37 degC by electrophoresis method. The assay is classed as nucleic-acid assay. Conditions: Escherichia coli. The method, boiled down: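 pUC19 (0.25 µg) was preincubated with 5 U topoisomerase I for 5 min at 37°C. Reaction buffer was 35 mM Tris-HCl pH 8.0, 72 mM KCl, 5 mM MgCl2, 5 mM DTT, 5 mM spermidine and 0.1% BSA. Ligand (2.0–50 µM) was then added for 1 h at 37°C. After SDS/proteinase K treatment, extraction and ethanol precipitation, DNA was run on 1% agarose in TAE (18 V, 3.5 h) and GelStar-stained.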

Assay [14] can be described thus: Selectivity index, ratio of binding constant K for calf thymus DNA to binding constant K for poly[d(G-C)]2 DNA (unknown origin). The method in brief: (§5)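 The ratio uses binding constants from UV-vis Scatchard/McGhee–von Hippel titrations. Conditions were 6.7 µM ligand, 25°C, 10 mM MES pH 6.25, 100 mM NaCl, 1 mM EDTA.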
Assay [15] can be described thus: Selectivity index, ratio of binding constant K for poly[d(A-T)]2 DNA (unknown origin) to binding constant K for poly[d(G-C)]2 DNA (unknown origin). The method, boiled down: as §5
Assay [16] deals with Calf thymus DNA. The assay is described as follows: Binding affinity to calf thymus DNA assessed as increase in positive and negative CD bands at 5 to 50 uM at 25 degC by CD spectroscopy. In kind it is nucleic-acid assay. The following applies: Bos taurus. The method in brief: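 Ligand at 5–50 µM was added to 100 µM/bp CT-DNA in 10 mM MES pH 6.25 with 100 mM NaCl and 1 mM EDTA, at 25°C. CD spectra were recorded, including the induced CD region at 320–400 nm.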

Turning to `CN(C)CCCN1C(=O)c2ccc3c4c(ccc(c24)C1=O)C(=O)N(CCCN(C)C)C3=O`, the Ratio with Calf thymus DNA [1] worked out at 0.83. The K turned out to be 120000 M⁻¹ s⁻¹ in the assay with Calf thymus DNA [2], 260000 M⁻¹ s⁻¹ in assay [3] and 84000 M⁻¹ s⁻¹ in assay [4]. Further, the Kd in the assay on Calf thymus DNA [5] was 1.1 s⁻¹; in assay [6], 2.6 s⁻¹; in [7] it was 0.3 s⁻¹. Further, the Activity came out at 62% in the assay on Calf thymus DNA [8], 60% in [9] and 61% in [10]. In the assay on Calf thymus DNA [11], the deltaH is -28 kJ/mol. The deltaS with Calf thymus DNA [12] was found to be 0.0126 kJ/mol. For the same compound, the deltaG in the assay with Calf thymus DNA [13] is -31.8 kJ/mol.

Turning to `O=C1NCCCN2CCN(CCCN3C(=O)c4ccc5c6c(ccc(c46)C3=O)C(=O)N(CCCN3CCN(CCCNC(=O)c4ccc1cc4)CC3)C5=O)CC2`, in the assay with Calf thymus DNA [1], the Ratio was 0.72. Moreover, the K is 60000 M⁻¹ s⁻¹ with Calf thymus DNA [2], 120000 M⁻¹ s⁻¹ in assay [3] and 34000 M⁻¹ s⁻¹ in assay [4]. Further, the Kd with Calf thymus DNA [5] was 0.1 s⁻¹; in assay [6], 0.15 s⁻¹; in assay [7], 0.003 s⁻¹. Moreover, the Activity came out at 2 µM with Nucleic Acid, 60% in the assay with Calf thymus DNA [8], 47% in [9] and 61% in assay [10]. Moreover, the Selectivity Index in [14] and in assay [15] was 9 each time. In addition, in the assay with Calf thymus DNA [11], the deltaH was 32.6 kJ/mol. Besides, the deltaS with Calf thymus DNA [12] is 0.222 kJ/mol. Further, the deltaG in the assay with Calf thymus DNA [13] is -33.5 kJ/mol.

On to `CN1CCCNC(=O)c2ccc(cc2)C(=O)NCCCN(C)CCCN2C(=O)c3ccc4c5c(ccc(c35)C2=O)C(=O)N(CCC1)C4=O`, for which the Ratio with Calf thymus DNA [1] amounted to 0.74. For the same compound, the K came out at 120000 M⁻¹ s⁻¹ with Calf thymus DNA [2], 32000 M⁻¹ s⁻¹ in assay [3] and 26000 M⁻¹ s⁻¹ in [4]. The Kd with Calf thymus DNA [5] stood at 1.1 s⁻¹; in assay [6], 4.2 s⁻¹; in assay [7] it was 1 s⁻¹. Further, the Activity worked out at 10 µM in the assay with Nucleic Acid, 60% in the assay on Calf thymus DNA [8], 49% in [9] and 61% in [10]. Also, in the assay on Calf thymus DNA [16], the result was Active. Moreover, the deltaH in the assay on Calf thymus DNA [11] was determined as 38.5 kJ/mol. Besides, the deltaS with Calf thymus DNA [12] turned out to be 0.226 kJ/mol. Further, in the assay on Calf thymus DNA [13], the deltaG is -29.3 kJ/mol.
